Assay results from ChEMBL document CHEMBL5335820, “Novel quinolinepiperazinyl-aryltetrazoles targeting the blood stage of Plasmodium falciparum” (RSC Med Chem, 2024).
The source made the active and inactive calls. No cut-off for these calls is given here.

Tests used:
[1] = test system: Plasmodium falciparum; experiment: Antiplasmodial activity against chloroquine sensitive Plasmodium falciparum 3D7 infected in human erythrocytes assessed as inhibition of parasite growth at 100 uM incubated for 72 hrs by SYBR green I staining based fluorescence plate reader analysis relative to control; type: functional; details: 3D7, Erythrocyte
Summary of the method: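 Pf3D7 grown in O+ human erythrocytes at 4% haematocrit, Albumax (0.05%)-RPMI, 37 °C, 5% O2/5% CO2/90% N2, sorbitol-synchronised at ring stage. Single-point screen at 100 μM, final DMSO 0.4%, triplicate wells, 72 h. Read-out by SYBR Green I lysis buffer (Tris pH 7.5, EDTA, saponin, Triton X-100), 1 h dark at 37 °C, ex 485/em 530 nm. Growth expressed relative to untreated culture.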

[2] = test system: Plasmodium falciparum; experiment: Antiplasmodial activity against chloroquine resistant Plasmodium falciparum INDO trophozoites infected in human erythrocytes assessed as increase in reactive oxygen species level at 2 times IC50 concentration incubated for 8 hrs by H2DCFDA staining based fluorescence analysis; type: functional, organism-based; details: Erythrocyte
Summary of the method: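 PfINDO trophozoites (24–28 h post-invasion), 2% parasitemia, 2% haematocrit, were loaded with CM-H2DCFDA (5 μM, 30 min) and washed with PBS. They were then treated at 2× IC50 for 8 h, and DCF fluorescence was read at 530 nm. Controls were 100 μM H2O2 (positive) and 0.4% DMSO (negative). Triplicate biological samples.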

[3] = Toxicity in mouse assessed as effect on eye colour at 100 mg/kg, po measured after 45 mins; type: organism-based; details: in vivo, 0.75 h
Summary of the method: (§1)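 Acute oral toxicity per OECD 423. Mice were fasted 4 h, given a single 100 mg/kg oral dose, and observed for 45 min for signs of acute toxicity, compared with untreated controls.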

[4] = test system: Plasmodium berghei; experiment: Antimalarial activity against Plasmodium berghei ANKA infected in mouse model of malaria assessed as reduction in parasite infection by measuring median survival at 100 mg/kg, po; type: functional
[5] = Toxicity in mouse assessed as death at 100 mg/kg, po measured after 45 mins; type: organism-based; details: in vivo, 0.75 h; summary of the method: as §1
[6] = test system: Plasmodium falciparum; experiment: Additive antiplasmodial activity against multidrug-resistant Plasmodium falciparum Cam3.1R539T infected in human erythrocytes at 8 times IC50 concentration incubated for 72 hrs in presence of pyrimethamine by SYBR green I staining based fluorescence assay; type: functional, organism-based; details: Erythrocyte
Summary of the method: (§2)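 P. falciparum Cam3.1R539T in O+ human erythrocytes, 1% parasitemia, 2% haematocrit. 8× IC50 stocks of test compound and standard drug were mixed at molar ratios 4:1, 3:2, 2:3 and 1:4, then serially diluted two-fold. Plates were incubated 72 h at 37 °C and read by SYBR Green I lysis. Controls were 0.4% DMSO (100% growth) and 4 μM chloroquine (0% growth). ΣFIC = FICA + FICB; <1 synergistic, 1.0–2.0 additive, >2.0 antagonistic.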

[7] = Cytotoxicity against human Huh-7 cells assessed as reduction in cell viability incubated for 24 hrs by MTT assay; type: toxicity, cell-based
[8] = test system: Plasmodium falciparum; experiment: Antimalarial activity against chloroquine resistant late schizont Plasmodium falciparum INDO infected in human erythrocytes assessed as inhibition of parasite growth incubated for 12 hrs; type: functional, organism-based; details: Erythrocyte
Summary of the method: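 PfINDO cultures were staged at 0–6 h (rings), 18–22 h (trophozoites), 30–34 h (early schizonts) and 40–44 h (late schizonts) post-invasion. Each was exposed to varying concentrations for 12 h, washed free of compound by centrifugation, and grown 48 h in drug-free medium. IC50 came from growth curves, with untreated culture as 100% and chloroquine-treated culture as 0% growth.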

[9] = Selectivity index, ratio of CC50 for human Huh-7 cells to IC50 for antiplasmodial activity against chloroquine resistant Plasmodium falciparum INDO infected in human erythrocytes; type: toxicity, cell-based; details: read-out: Ratio CC50/IC50
Summary of the method: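 Selectivity index = CC50 / PfINDO IC50. CC50 came from MTT assays: 10^4 HEK293 or HUH7 cells per well, seeded overnight and exposed to 0–100 μM for 24 h, then MTT for 4 h at 37 °C with formazan dissolved in DMSO and read at A570. Controls were 0.8% DMSO (full growth) and 10% DMSO (zero growth).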

[10] = test system: Plasmodium falciparum; experiment: Antiplasmodial activity against chloroquine resistant ring stage Plasmodium falciparum INDO infected in human erythrocytes assessed as reduction in parasitemia at 1.79 uM incubated for 12 hrs by time-kill kinetics based FACS analysis relative to control; type: functional, Erythrocyte; design: scale not given: the % may be the effect or the level left
Summary of the method: (§3)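 PfINDO rings were exposed to 2.25 or 1.79 μM, with compound washed out by centrifugation at 12, 24, 36, 48 or 57 h. Cultures were then grown drug-free to a total of 96 h. Parasitemia at the end of the second cycle was counted by FACS on 10^5 cells.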

[11] = Toxicity in mouse assessed as changes in skin at 100 mg/kg, po measured after 45 mins; type: organism-based; details: in vivo, 0.75 h; summary of the method: as §1
[12] = test system: Plasmodium falciparum; experiment: Antagonistic antiplasmodial activity against multidrug-resistant Plasmodium falciparum Cam3.1R539T infected in human erythrocytes at 8 times IC50 concentration incubated for 72 hrs in presence of mefloquine by SYBR green I staining based fluorescence assay; type: functional, organism-based; details: Erythrocyte; summary of the method: as §2
[13] = Toxicity in mouse assessed as drowsiness at 100 mg/kg, po measured after 45 mins; type: organism-based; details: in vivo, 0.75 h; summary of the method: as §1
[14] = test system: Plasmodium falciparum; experiment: Antiplasmodial activity against chloroquine resistant schizont stage Plasmodium falciparum INDO infected in human erythrocytes assessed as decrease in parasitemia at 4.30 uM incubated for 4 hrs by time-kill kinetics based FACS analysis; type: functional, organism-based; details: Erythrocyte, dose 4.3 µM
Summary of the method: (§4)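 PfINDO early schizonts (32–36 h post-invasion) and late schizonts (42–45 h post-invasion) were exposed to 5.62 or 4.30 μM for up to 16 h, washed at 4 h intervals, then cultured drug-free to a total of 96 h. Parasitemia was counted by FACS on 10^5 cells at the end of the second cycle; schizont rupture was checked microscopically.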

[15] = Binding affinity to Plasmodium falciparum GAP50 assessed as equilibrium dissociation constant by SPR analysis
Summary of the method: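 GAP50 at 50 μg ml−1 in 10 mM acetate pH 4.5 was amine-coupled (EDC/NHS) onto a CM5 chip. Analytes at several concentrations in 5% DMSO/1× PBS; association 60 s, dissociation 120 s, flow 30 μl min−1. Regeneration with 10 mM glycine pH 3.0 for 30 s. Sensorgrams fitted to a 1:1 Langmuir model giving ka, kd and KD.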

[16] = test system: Plasmodium falciparum; experiment: Antiplasmodial activity against chloroquine resistant schizont stage Plasmodium falciparum INDO infected in human erythrocytes assessed as prevention of schizont rupture at 5.62 uM incubated for 4 hrs by time-kill kinetics based FACS analysis; type: functional, organism-based; details: Erythrocyte; summary of the method: as §4
[17] = test system: Plasmodium falciparum; experiment: Antiplasmodial activity against chloroquine resistant segmental schizont stage Plasmodium falciparum INDO infected in human erythrocytes assessed inhibition of rupture at 5.62 uM preincubated with compound for 8 hrs followed by media replacement without compound and measured after 48 hrs by SYBR Green staining based FACS analysis; type: functional, organism-based; details: Erythrocyte
[18] = test system: Plasmodium falciparum; experiment: Antiplasmodial activity against chloroquine resistant ring stage Plasmodium falciparum INDO infected in human erythrocytes assessed as reduction in parasitemia at 2.25 uM incubated for 12 hrs by time-kill kinetics based FACS analysis relative to control; type: functional, Erythrocyte; design: scale not given: the % may be the effect or the level left; summary of the method: as §3
[19] = test system: Plasmodium falciparum; experiment: Synergistic antiplasmodial activity against multidrug-resistant Plasmodium falciparum Cam3.1R539T infected in human erythrocytes at 8 times IC50 concentration incubated for 72 hrs in presence of mefloquine by SYBR green I staining based fluorescence assay; type: functional, organism-based; details: Erythrocyte; summary of the method: as §2

SMILES	inhibition at 100 µM [1] [%]	Activity [2]	Activity [3]	Survival [4] [days]	Activity [5]	Activity [6]	CC50 at 24 h [7] [µM]	IC50 [8] [µM]	selectivity ratio [9]	Activity [10] [%]	Activity [11]	Activity [12]	Activity [13]	Activity [14]	Kd [15] [µM]	Activity [16]	Activity [17]	Activity [18] [%]	Activity [19]
O=C(Cn1nnc(-c2cccc([N+](=O)[O-])c2)n1)N1CCN(c2ccnc3cc(Cl)ccc23)CC1	> 50	Active	Non-Toxic	22	Non-Toxic	Active	400	7.1	223	~22	Non-Toxic	Active	Non-Toxic	Active	< 100	–	–	–	–
Clc1ccc2c(N3CCN(CCCn4nnc(-c5ccc(Br)cc5)n4)CC3)ccnc2c1	> 50	Active	Non-Toxic	28	Non-Toxic	–	288	1.5	128	–	Non-Toxic	–	Non-Toxic	–	< 100	Active	Active	~22	Active
